Our source for the folding enthalpy and Tm values is the array DNA melting data of Ke et al. (doi:10.1101/2024.01.08.574731).

The nature of series [1]: folding enthalpy; higher = less favourable; fluorescence melt of hairpins on a sequencing array, two-state fit. The settings on record: sodium 0.088 M. In outline: (§1)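 Library hairpins on a sequenced MiSeq flow cell carried annealed Cy3 and quencher oligos, and their Cy3 fluorescence was imaged in 50 mM Na-HEPES pH 8.0 with 25 mM NaCl, in 2.5 °C steps up to 60 °C. Signals were normalised to Cy3 before quenching and to control constructs. Melting temperature and folding enthalpy were obtained from bootstrapped two-state fits, combined by inverse-variance weighting across four replicates, and the fitted temperatures were then raised by 9.35 °C to match UV melts.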

Series [2] can be described thus: melting temperature; fluorescence melt of hairpins on a sequencing array, two-state fit, raised by 9.35 °C to match UV melts. The settings on record: sodium 0.088 M. In outline:
as §1

For the sequence GGTGGACGAAAGTCACC (((.(((....)))))), the folding enthalpy in series [1] was -25.5 kcal/mol. In series [2], the Tm was 55.3 °C.

On to GGTGGCCGAAAGGCAACC (((.(((....))).))), for which the folding enthalpy in series [1] is -28.1 kcal/mol. Moreover, the Tm in series [2] came to 66.5 °C.

On to GGTGGCCGAAAGGCGACC (((.(((....))).))), for which the folding enthalpy in series [1] is -30.2 kcal/mol. The Tm in series [2] is 66.2 °C.

Consider GGTGGCGAAAGCCACACC ((((((....)))..))), for which the folding enthalpy in series [1] was -6.43 kcal/mol. Further, the Tm in series [2] turned out to be 60 °C.

For the sequence GGTGGCGAAAGCCGGACC ((((((....)))..))), the folding enthalpy in series [1] was -12.1 kcal/mol. The Tm in series [2] came to 46.8 °C.

On to GGTGGCGAAAGCCTAACC ((((((....)))..))), for which the folding enthalpy in series [1] is -16.5 kcal/mol. Moreover, in series [2], the Tm is 43.7 °C.

On to GGTGGCGCGAAAGCGACC (((..(((....)))))), for which the folding enthalpy in series [1] is -9.77 kcal/mol. Further, the Tm in series [2] was 52.8 °C.

Regarding GGTGGCGGAAACACCACC (((((.(....).))))), in series [1], the folding enthalpy is -42.3 kcal/mol. Further, the Tm in series [2] is 53.8 °C.

Regarding GGTGGGCGAAAGCCTACC (((.(((....))).))), the folding enthalpy in series [1] is -22.3 kcal/mol. In addition, the Tm in series [2] came to 65.6 °C.

Take GGTGGGGAAACCCACC ((((((....)))))): the folding enthalpy in series [1] was -42.9 kcal/mol. Besides, the Tm in series [2] is 68.1 °C.

For the sequence GGTGGGGGAAACCCCGCC ((.((((....)))).)), in series [1], the folding enthalpy was -27.5 kcal/mol. Moreover, the Tm in series [2] was 61.4 °C.

As to GGTGGGGGAAACCCCGTC (..((((....))))..), the folding enthalpy in series [1] is -12 kcal/mol. Besides, the Tm in series [2] is 38.2 °C.

In the case of GGTGGGGGAAACTCCGCC ((.((.(....).)).)), the folding enthalpy in series [1] was -26.4 kcal/mol. Also, the Tm in series [2] is 49.6 °C.

Regarding GGTGGTGGAAACGTCACC ((((..(....)..)))), in series [1], the folding enthalpy is -23.4 kcal/mol. In addition, the Tm in series [2] worked out at 44.5 °C.

For the sequence GGTGTACGAAAGTAACC (((.(((....)))))), the folding enthalpy in series [1] is -24.5 kcal/mol. In addition, in series [2], the Tm came to 47.8 °C.

As to GGTGTAGGAAACTGTACC (((..((....))..))), the folding enthalpy in series [1] was -19.3 kcal/mol. In addition, the Tm in series [2] is 29.6 °C.

For GGTGTATCGAAAGATACC (((..(((....)))))), in series [1], the folding enthalpy is -14.7 kcal/mol. For the same sequence, in series [2], the Tm is 43.3 °C.

As for GGTGTCCCGAAAGGGACC (((..(((....)))))), the folding enthalpy in series [1] was -9.51 kcal/mol. In series [2], the Tm was found to be 49.5 °C.

GGTGTCGAAAGACATACC ((((((....)))..))): the folding enthalpy in series [1] is -13.9 kcal/mol. Further, the Tm in series [2] was 43.5 °C.

Regarding GGTGTCGAAAGACCAACC ((((((....)))..))), in series [1], the folding enthalpy is -15.3 kcal/mol. The Tm in series [2] was 37.5 °C.

On to GGTGTCGAAAGACCTACC ((((((....)))..))), for which the folding enthalpy in series [1] was -16.1 kcal/mol. Moreover, the Tm in series [2] is 33.8 °C.

Regarding GGTGTCGAAAGACGGACC ((((((....)))..))), the folding enthalpy in series [1] was -16.6 kcal/mol. Further, the Tm in series [2] stood at 40.3 °C.

Consider GGTGTCGGAAACGACATC (.(((((....))))).), for which the folding enthalpy in series [1] was -26.8 kcal/mol. Further, the Tm in series [2] is 54 °C.

Consider GGTGTGAAAACACC (((((....))))), for which the folding enthalpy in series [1] is -30.9 kcal/mol. For the same sequence, in series [2], the Tm came out at 57.3 °C.

With GGTGTGCGAAAGCAAACC (((.(((....))).))), the folding enthalpy in series [1] was -35.5 kcal/mol. For the same sequence, the Tm in series [2] stood at 56 °C.

As for GGTGTGCGAAAGCATACC (((.(((....))).))), the folding enthalpy in series [1] is -38.4 kcal/mol. Also, the Tm in series [2] stood at 63.6 °C.

In the case of GGTGTGTCGAAAGACACC (((..(((....)))))), the folding enthalpy in series [1] was -10.2 kcal/mol. In series [2], the Tm came out at 47.8 °C.

On to GGTGTTGGAAACAACGCC ((.((((....)))).)), for which, in series [1], the folding enthalpy was -36.1 kcal/mol. Besides, the Tm in series [2] was 57.3 °C.

As for GGTGTTGGAAACAATGCC ((..(((....)))..)), the folding enthalpy in series [1] was -21 kcal/mol. Moreover, in series [2], the Tm was found to be 41.8 °C.

For GGTTAACGAAAGTTACC (((.(((....)))))), in series [1], the folding enthalpy was -21.9 kcal/mol. Further, in series [2], the Tm came to 43.9 °C.

On to GGTTAACGAAAGTTCACC (((.(((....))).))), for which the folding enthalpy in series [1] is -31.3 kcal/mol. In addition, the Tm in series [2] came to 43 °C.

Consider GGTTAAGAAATTAACC ((((((....)))))), for which the folding enthalpy in series [1] was -23.8 kcal/mol. Moreover, the Tm in series [2] was 43.5 °C.

For the sequence GGTTAAGGAAACTTAACC (((((((....))))))), in series [1], the folding enthalpy is -38.5 kcal/mol. Moreover, the Tm in series [2] was determined as 52.7 °C.

On to GGTTACCGAAAGGTTACC (((.(((....))).))), for which the folding enthalpy in series [1] was -30.3 kcal/mol. Further, in series [2], the Tm came out at 52.6 °C.

Regarding GGTTACGAAAGTAATACC ((((((....)))..))), the folding enthalpy in series [1] was -14.9 kcal/mol. The Tm in series [2] was determined as 33.5 °C.

In the case of GGTTACGAAAGTATGACC ((((((....)))..))), the folding enthalpy in series [1] is -15.1 kcal/mol. Also, the Tm in series [2] was 30.4 °C.
